Test results reported in ChEMBL document CHEMBL1132961 (J Med Chem, 2000).

Columns and labels:
[1] = molecular target: T1, Human immunodeficiency virus type 1 protease (Human immunodeficiency virus 1, UniProt Q72874); assay: Activity of potent nonpeptidic inhibitor against protease
Outline: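 Incubated with 40 µM His-Lys-Ala-Arg-Val-Leu-(p-NO₂-Phe)-Glu-Ala-Nle-Ser-NH₂ in 1.0% DMSO, pH 6.2 MES buffer (DTT, NaCl, EDTA, PEG 8000) for 60 min at 37 °C, then TFA quench. Substrate and product separated by reverse-phase HPLC, read at 220 nm. % control = conversion with inhibitor / conversion without × 100; IC50 derived.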

[2] = Concentration which elicits cytotoxicity in 50% of uninfected human lymphocyte derived CEM cells; assay type: cell-based, CCRF-CEM; settings: uninfected CCRF-CEM cells, read-out: TC50 (the source's name)
Outline: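 Cytotoxicity measured in uninfected human lymphocyte-derived CEM cells by XTT protocol.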

[3] = system: Human immunodeficiency virus 1; assay: Effective concentration at which 50% of the HIV-IIIB-infected human lymphocyte-derived CEM cells protected from HIV-1 infection; settings: Human immunodeficiency virus 1, CCRF-CEM
[4] = molecular target: T1, Human immunodeficiency virus type 1 protease; assay: Tested for binding affinity against HIV protease

IC50 [1] [nM] | EC50 [3] [nM] | Ki [4] [nM] | SMILES | CC50 [2] [nM]
6.7 | 1400 |  | Cc1cc(SC2=C(O)OC(CCc3ccccc3)(C(C)C)CC2=O)c(C(C)(C)C)cc1OS(=O)(=O)c1ccccn1 (centres undefined) | 65000
1.5 | 5200 |  | Cc1cc(SC2=C(O)OC(C)(CCc3ccc(O)cc3)CC2=O)c(C(C)(C)C)cc1NS(=O)(=O)c1ccccc1 (centres undefined) | > 100000
14 | 4600 |  | Cc1cc(SC2=C(O)OC(CCc3ccccc3)(C(C)C)CC2=O)c(C(C)(C)C)cc1OS(=O)(=O)c1cccnc1 (centres undefined) | 65000
3.5 | 3900 |  | Cc1cc(SC2=C(O)OC(C)(CCc3ccc(O)cc3)CC2=O)c(C(C)(C)C)cc1NS(=O)(=O)c1ccc(Cl)cc1 (centres undefined) | 71000
13 | 3700 |  | Cc1cc(SC2=C(O)OC(C)(CCc3ccc(O)cc3)CC2=O)c(C(C)(C)C)cc1N (centres undefined) | > 100000
5 | 700 |  | Cc1cc(SC2=C(O)OC(CCc3ccc(O)cc3)(C(C)C)CC2=O)c(C(C)(C)C)cc1OS(=O)(=O)c1ccccn1 (centres undefined) | 84000
 | 1100 | 0.7 | Cc1cc(SC2=C(O)OC(CCc3ccccc3)(C(C)C)CC2=O)c(C(C)(C)C)cc1OS(=O)(=O)c1ccc(C#N)cc1 (centres undefined) | 25000
29 | 9500 |  | Cc1cc(SC2=C(O)OC(CCc3ccc(O)cc3)(C3CCCCC3)CC2=O)c(C(C)(C)C)cc1OS(=O)(=O)c1ccc(F)cc1 (centres undefined) | 66000
2.1 | 5000 |  | Cc1cc(SC2=C(O)OC(C)(CCc3ccc(O)cc3)CC2=O)c(C(C)(C)C)cc1NS(=O)(=O)c1ccc(C#N)cc1 (centres undefined) | > 100000
4.1 | 2200 |  | Cc1cc(SC2=C(O)OC(CCc3ccc(N)cc3)(C(C)C)CC2=O)c(C(C)(C)C)cc1OS(=O)(=O)c1cccnc1 (centres undefined) | 66000
 | 55000 |  | CC(=O)Nc1ccc(S(=O)(=O)Nc2cc(C(C)(C)C)c(SC3=C(O)OC(C)(CCc4ccc(O)cc4)CC3=O)cc2C)cc1 (centres undefined) | > 100000
131 | > 59000 |  | Cc1cc(SC2=C(O)OC(CCc3ccc(O)cc3)(C3CCCCC3)CC2=O)c(C(C)(C)C)cc1OS(=O)(=O)c1ccccc1 (centres undefined) | 59000
12.3 | 3500 |  | Cc1cc(SC2=C(O)OC(C)(CCc3ccc(O)cc3)CC2=O)c(C(C)(C)C)cc1NS(=O)(=O)c1ccc(C(F)(F)F)cc1 (centres undefined) | 79000
9.6 | 800 |  | Cc1cc(SC2=C(O)OC(CCc3ccc(O)cc3)(C(C)C)CC2=O)c(C(C)(C)C)cc1OS(=O)(=O)c1ccc(F)cc1 (centres undefined) | 66000
10.4 | 1600 |  | Cc1cc(SC2=C(O)OC(CCc3ccc(O)cc3)(C(C)C)CC2=O)c(C(C)(C)C)cc1OS(=O)(=O)c1ccccc1 (centres undefined) | 66000
9.8 | 12000 |  | Cc1cc(SC2=C(O)OC(C)(CCc3ccc(O)cc3)CC2=O)c(C(C)(C)C)cc1OS(=O)(=O)c1ccccc1 (centres undefined) | 82000
1.3 | 400 |  | Cc1cc(SC2=C(O)OC(CCc3ccc(N)cc3)(C(C)C)CC2=O)c(C(C)(C)C)cc1OS(=O)(=O)c1ccc(C#N)cc1 (centres undefined) | 53000
6.3 | 5600 |  | Cc1cc(SC2=C(O)OC(C)(CCc3ccc(O)cc3)CC2=O)c(C(C)(C)C)cc1NS(=O)(=O)c1ccc(-c2cccs2)cc1 (centres undefined) | > 100000
3.6 | 2400 |  | Cc1cc(SC2=C(O)OC(CCc3ccc(O)cc3)(C3CC3)CC2=O)c(C(C)(C)C)cc1NS(=O)(=O)c1ccccc1 (centres undefined) | 76000
8.6 | 2500 |  | Cc1cc(SC2=C(O)OC(CCc3ccc(O)cc3)(C3CCCC3)CC2=O)c(C(C)(C)C)cc1NS(=O)(=O)c1ccccc1 (centres undefined) | 67000
9.7 | 19000 |  | Cc1cc(SC2=C(O)OC(C)(CCc3ccc(O)cc3)CC2=O)c(C(C)(C)C)cc1NS(C)(=O)=O (centres undefined) | > 100000
3.7 | 5600 |  | Cc1cc(SC2=C(O)OC(C)(CCc3ccc(O)cc3)CC2=O)c(C(C)(C)C)cc1NS(=O)(=O)c1ccc(F)cc1 (centres undefined) | 93000
21 | 2600 |  | Cc1cc(SC2=C(O)OC(CCc3ccc(O)cc3)(C3CCCCC3)CC2=O)c(C(C)(C)C)cc1OS(=O)(=O)c1ccc(C#N)cc1 (centres undefined) | 29000
 | 1000 |  | CCNS(=O)(=O)Oc1cc(C(C)(C)C)c(SC2=C(O)OC(CCc3ccc(O)cc3)(C(C)C)CC2=O)cc1C (centres undefined) | > 100000
16.9 | 6300 |  | Cc1cc(SC2=C(O)OC(C)(CCc3ccc(O)cc3)CC2=O)c(C(C)(C)C)cc1OS(=O)(=O)c1ccc(F)cc1 (centres undefined) | 100000
1.9 | 58000 |  | Cc1cc(SC2=C(O)OC(C)(CCc3ccc(O)cc3)CC2=O)c(C(C)(C)C)cc1NS(=O)(=O)Cn1ccnc1 (centres undefined) | > 100000

Second part, the compound before the results:

SMILES | IC50 [1] [nM] | EC50 [3] [nM] | Ki [4] [nM] | CC50 [2] [nM]
Cc1cc(SC2=C(O)OC(CCc3ccc(O)cc3)(C(C)C)CC2=O)c(C(C)(C)C)cc1NS(=O)(=O)c1ccccn1 (centres undefined) | 2.6 | 4100 |  | > 100000
Cc1cc(SC2=C(O)OC(CCc3ccc(N)cc3)(C(C)C)CC2=O)c(C(C)(C)C)cc1OS(=O)(=O)N(C)C (centres undefined) |  | 800 |  | 64000
Cc1cc(SC2=C(O)OC(CCc3ccccc3)(C(C)C)CC2=O)c(C(C)(C)C)cc1O (centres undefined) |  | 1800 | 1.1 | 66000
Cc1cc(SC2=C(O)OC(CCc3ccc(O)cc3)(C(C)C)CC2=O)c(C(C)(C)C)cc1NS(=O)(=O)c1cccnc1 (centres undefined) | 2.6 | 5800 |  | > 100000
Cc1cc(SC2=C(O)OC(CCc3ccc(O)cc3)(C(C)C)CC2=O)c(C(C)(C)C)cc1NS(=O)(=O)c1cccs1 (centres undefined) | 8.7 | 1800 |  | > 100000
Cc1cc(SC2=C(O)OC(CCc3ccccc3)(C(C)C)CC2=O)c(C(C)(C)C)cc1NS(=O)(=O)c1cccc(C#N)c1 (centres undefined) |  | 1500 | 1.4 | 66000
Cc1cc(SC2=C(O)OC(CCc3ccc(O)cc3)(C(C)C)CC2=O)c(C(C)(C)C)cc1NS(C)(=O)=O (centres undefined) | 4 | 5300 |  | > 100000
Cc1cc(SC2=C(O)OC(CCc3ccc(O)cc3)(C(C)C)CC2=O)c(C(C)(C)C)cc1NS(=O)(=O)c1cccc(C#N)c1 (centres undefined) |  | 5300 | 0.21 | > 100000
Cc1cc(SC2=C(O)OC(CCc3ccc(O)cc3)(C(C)C)CC2=O)c(C(C)(C)C)cc1N (centres undefined) |  | 1000 |  | 92000
Cc1cc(SC2=C(O)OC(CCc3ccccc3)(C(C)C)CC2=O)c(C(C)(C)C)cc1NS(C)(=O)=O (centres undefined) |  | 1600 | 0.83 | > 100000
Cc1cc(SC2=C(O)OC(CCc3ccc(O)cc3)(C(C)C)CC2=O)c(C(C)(C)C)cc1NS(=O)(=O)c1ccc(C(F)(F)F)cc1 (centres undefined) | 18.3 | 1100 |  | 66000
Cc1cc(SC2=C(O)O[C@@](CCc3ccccc3)(C(C)C)CC2=O)c(C(C)(C)C)cc1NS(=O)(=O)c1ccc(C(F)(F)F)cn1 |  | 5900 | 6.4 | 66000
CCNS(=O)(=O)Oc1cc(C(C)(C)C)c(SC2=C(O)OC(CCc3ccc(N)cc3)(C(C)C)CC2=O)cc1C (centres undefined) |  | 700 |  | 83000
Cc1cc(SC2=C(O)OC(CCc3ccc(O)cc3)(C(C)C)CC2=O)c(C(C)(C)C)cc1NS(=O)(=O)c1ccc(F)cc1 (centres undefined) | 4.1 | 1800 |  | 66000
Cc1cc(SC2=C(O)OC(CCc3ccccc3)(C(C)C)CC2=O)c(C(C)(C)C)cc1OS(=O)(=O)Cn1ccnc1 (centres undefined) | 3 | 1100 |  | 66000
Cc1cc(SC2=C(O)OC(CCc3ccc(O)cc3)(C(C)C)CC2=O)c(C(C)(C)C)cc1NS(=O)(=O)c1ccc(Cl)cc1 (centres undefined) | 5.3 | 1600 |  | 66000
Cc1cc(SC2=C(O)OC(CCc3ccccc3)(C(C)C)CC2=O)c(C(C)(C)C)cc1NS(=O)(=O)c1cccs1 (centres undefined) | 3.6 | 2100 |  | 61000
Cc1cc(SC2=C(O)O[C@@](CCc3ccc(O)cc3)(C(C)C)CC2=O)c(C(C)(C)C)cc1NS(=O)(=O)c1ccc(C(F)(F)F)cn1 |  | 18000 | 9.54 | 66000
Cc1cc(SC2=C(O)OC(CCc3ccccc3)(C(C)C)CC2=O)c(C(C)(C)C)cc1NS(=O)(=O)c1cccnc1 (centres undefined) | 3.5 | 1600 |  | 76000
CCNS(=O)(=O)Nc1cc(C(C)(C)C)c(SC2=C(O)OC(CCc3ccc(O)cc3)(C(C)C)CC2=O)cc1C (centres undefined) | 1.7 | 3300 |  | > 100000
Cc1cc(SC2=C(O)OC(CCc3ccc(O)cc3)(C(C)C)CC2=O)c(C(C)(C)C)cc1NS(=O)(=O)N(C)C (centres undefined) | 3.6 | 1700 |  | > 100000
CCNS(=O)(=O)Nc1cc(C(C)(C)C)c(SC2=C(O)OC(CCc3ccccc3)(C(C)C)CC2=O)cc1C (centres undefined) | 3.3 | 1200 |  | 77000
Cc1cc(SC2=C(O)OC(CCc3ccc(N)cc3)(C(C)C)CC2=O)c(C(C)(C)C)cc1OS(=O)(=O)c1cccs1 (centres undefined) | 18.5 | 6000 |  | 66000
Cc1cc(SC2=C(O)OC(CCc3ccccc3)(C(C)C)CC2=O)c(C(C)(C)C)cc1N (centres undefined) | 3.6 | 1900 |  | 69000
Cc1cc(SC2=C(O)OC(CCc3ccccc3)(C(C)C)CC2=O)c(C(C)(C)C)cc1NS(=O)(=O)Cn1ccnc1 (centres undefined) | 1.9 | 4200 |  | > 100000
Cc1cc(SC2=C(O)OC(CCc3ccc(O)cc3)(C(C)C)CC2=O)c(C(C)(C)C)cc1OS(=O)(=O)N(C)C (centres undefined) |  |  |  | 70000
